Test results from the M2OR odorant receptor database.
Residue numbers refer to the chain shown, from its start.

Columns and labels:
Settings in all cases: stereoisomer not certain
OR1N2 = test system: T1, OR1N2
T1 sequence (whole entry): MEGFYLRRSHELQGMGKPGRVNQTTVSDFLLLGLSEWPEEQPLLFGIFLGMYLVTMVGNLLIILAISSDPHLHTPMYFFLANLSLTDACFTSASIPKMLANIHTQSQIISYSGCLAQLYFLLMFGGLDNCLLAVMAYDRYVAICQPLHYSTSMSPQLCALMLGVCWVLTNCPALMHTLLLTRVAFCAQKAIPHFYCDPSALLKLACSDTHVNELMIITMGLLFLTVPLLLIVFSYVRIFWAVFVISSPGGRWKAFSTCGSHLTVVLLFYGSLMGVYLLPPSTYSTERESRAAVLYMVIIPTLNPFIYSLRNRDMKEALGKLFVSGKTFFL
Procedure, shortened: (§1)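 Assay methods differ from source to source, frequently being transient luciferase assays in mammalian cell lines. For each receptor–molecule pair, the label responsive (active) applies when the original authors judged the measured signal statistically different from baseline, and non-responsive (inactive) applies otherwise.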

OR1Q1 (Homo sapiens) = target: T2, OR1Q1 (Homo sapiens) (UniProt Q15612)
T2 sequence (whole entry): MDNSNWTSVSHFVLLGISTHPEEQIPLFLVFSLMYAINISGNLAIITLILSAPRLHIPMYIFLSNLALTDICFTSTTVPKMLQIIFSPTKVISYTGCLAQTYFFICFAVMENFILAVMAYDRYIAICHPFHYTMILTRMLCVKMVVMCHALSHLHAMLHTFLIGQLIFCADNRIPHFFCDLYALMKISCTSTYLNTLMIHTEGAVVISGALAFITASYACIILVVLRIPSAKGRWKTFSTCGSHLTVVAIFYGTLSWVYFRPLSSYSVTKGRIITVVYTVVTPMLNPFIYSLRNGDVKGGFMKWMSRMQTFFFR
Procedure, shortened: as §1

OR1Q1 = test system: T3, OR1Q1
T3 sequence (whole entry): T2 sequence (whole entry) with Q24R, I163M
Procedure, shortened: as §1

OR1S1 (Homo sapiens) = target: T4, OR1S1 (Homo sapiens) (UniProt Q8NH92)
T4 sequence (whole entry): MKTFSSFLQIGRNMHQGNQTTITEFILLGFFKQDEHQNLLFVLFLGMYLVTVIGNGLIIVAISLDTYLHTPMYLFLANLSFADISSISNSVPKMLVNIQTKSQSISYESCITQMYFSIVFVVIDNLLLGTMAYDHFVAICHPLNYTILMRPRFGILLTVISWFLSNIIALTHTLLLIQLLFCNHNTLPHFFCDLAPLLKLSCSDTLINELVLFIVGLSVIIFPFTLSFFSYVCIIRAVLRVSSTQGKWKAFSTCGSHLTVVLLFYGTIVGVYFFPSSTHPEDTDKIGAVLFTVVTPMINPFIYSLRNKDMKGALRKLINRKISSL
Procedure, shortened: as §1

OR1S2 (Homo sapiens) = target: T5, OR1S2 (Homo sapiens) (UniProt Q8NGQ3)
T5 sequence (whole entry): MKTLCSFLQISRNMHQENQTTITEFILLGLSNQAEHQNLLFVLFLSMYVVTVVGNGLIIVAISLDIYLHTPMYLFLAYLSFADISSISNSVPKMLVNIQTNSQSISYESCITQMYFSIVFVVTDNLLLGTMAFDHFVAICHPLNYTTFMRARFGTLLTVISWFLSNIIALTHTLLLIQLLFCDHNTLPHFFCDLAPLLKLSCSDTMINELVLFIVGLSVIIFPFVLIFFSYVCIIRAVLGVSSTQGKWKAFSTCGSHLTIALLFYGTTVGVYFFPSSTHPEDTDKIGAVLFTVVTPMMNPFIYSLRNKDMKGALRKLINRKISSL
Procedure, shortened: as §1

OR1S2 E17G = test system: T6, OR1S2 E17G
T6 sequence (whole entry): T5 sequence (whole entry) with E17G
Procedure, shortened: as §1

OR1S2 V225T G240R = test system: T7, OR1S2 V225T G240R
T7 sequence (whole entry): T5 sequence (whole entry) with V225T, G240R
Procedure, shortened: as §1

OR2A1 (Homo sapiens) = target: T8, OR2A1 (Homo sapiens) (UniProt Q8NGT9)
T8 sequence (whole entry): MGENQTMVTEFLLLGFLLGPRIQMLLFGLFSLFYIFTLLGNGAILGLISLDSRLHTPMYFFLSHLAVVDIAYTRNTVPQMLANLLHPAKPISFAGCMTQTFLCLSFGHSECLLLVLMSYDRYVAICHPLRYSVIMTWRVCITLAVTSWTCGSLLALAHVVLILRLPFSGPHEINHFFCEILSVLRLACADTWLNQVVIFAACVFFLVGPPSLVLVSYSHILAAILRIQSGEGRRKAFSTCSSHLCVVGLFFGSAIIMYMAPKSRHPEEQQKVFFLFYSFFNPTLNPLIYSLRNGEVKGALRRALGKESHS
Procedure, shortened: as §1

OR2A1 S168C = test system: T9, OR2A1 S168C
T9 sequence (whole entry): T8 sequence (whole entry) with S168C
Procedure, shortened: as §1

OR2A1 T73A R74C S168C = test system: T10, OR2A1 T73A R74C S168C
T10 sequence (whole entry): T8 sequence (whole entry) with T73A, R74C, S168C
Procedure, shortened: as §1

OR2A12 (Homo sapiens) = target: T11, OR2A12 (Homo sapiens) (UniProt Q8NGT7)
T11 sequence (whole entry): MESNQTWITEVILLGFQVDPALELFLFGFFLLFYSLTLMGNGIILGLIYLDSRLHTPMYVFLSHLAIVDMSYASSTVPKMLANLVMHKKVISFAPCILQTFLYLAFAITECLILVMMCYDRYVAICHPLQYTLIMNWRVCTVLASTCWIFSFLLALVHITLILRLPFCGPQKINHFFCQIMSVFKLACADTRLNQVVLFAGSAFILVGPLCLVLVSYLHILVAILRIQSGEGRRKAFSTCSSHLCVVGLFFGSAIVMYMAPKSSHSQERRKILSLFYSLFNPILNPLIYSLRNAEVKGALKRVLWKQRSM
Procedure, shortened: as §1

OR2A14 (Homo sapiens) = target: T12, OR2A14 (Homo sapiens) (UniProt Q96R47)
T12 sequence (whole entry): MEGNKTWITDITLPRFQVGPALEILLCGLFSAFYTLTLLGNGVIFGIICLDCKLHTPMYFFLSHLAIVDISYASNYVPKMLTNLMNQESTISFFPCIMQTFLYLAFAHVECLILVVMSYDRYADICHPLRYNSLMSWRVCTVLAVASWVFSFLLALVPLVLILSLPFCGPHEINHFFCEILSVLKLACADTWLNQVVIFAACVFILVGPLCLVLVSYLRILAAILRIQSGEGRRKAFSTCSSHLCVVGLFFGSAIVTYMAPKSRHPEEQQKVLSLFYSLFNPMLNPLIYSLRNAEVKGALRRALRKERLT
Procedure, shortened: as §1

OR2A2 (Homo sapiens) = target: T13, OR2A2 (Homo sapiens) (UniProt Q6IF42)
T13 sequence (whole entry): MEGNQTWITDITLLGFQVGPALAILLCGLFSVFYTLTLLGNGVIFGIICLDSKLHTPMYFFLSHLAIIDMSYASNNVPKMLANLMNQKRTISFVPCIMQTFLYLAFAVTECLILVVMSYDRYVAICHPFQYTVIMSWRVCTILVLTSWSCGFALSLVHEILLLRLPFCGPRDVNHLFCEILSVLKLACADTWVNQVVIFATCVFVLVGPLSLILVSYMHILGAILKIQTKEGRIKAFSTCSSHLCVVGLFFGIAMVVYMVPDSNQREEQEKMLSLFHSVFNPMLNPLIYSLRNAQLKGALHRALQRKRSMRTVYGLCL
Procedure, shortened: as §1

OR2A25 (Homo sapiens) = target: T14, OR2A25 (Homo sapiens) (UniProt A4D2G3)
T14 sequence (whole entry): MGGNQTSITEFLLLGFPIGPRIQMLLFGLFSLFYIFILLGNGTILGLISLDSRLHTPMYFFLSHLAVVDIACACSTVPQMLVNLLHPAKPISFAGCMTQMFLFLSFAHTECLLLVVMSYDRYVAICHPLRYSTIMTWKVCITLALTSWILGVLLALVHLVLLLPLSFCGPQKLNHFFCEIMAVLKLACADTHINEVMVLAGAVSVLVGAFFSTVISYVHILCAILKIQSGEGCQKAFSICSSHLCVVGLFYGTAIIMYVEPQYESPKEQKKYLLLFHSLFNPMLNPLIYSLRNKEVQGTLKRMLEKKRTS
Procedure, shortened: as §1

OR2A2 = test system: T15, OR2A2
T15 sequence (whole entry): T13 sequence (whole entry) with F280L
Procedure, shortened: as §1

OR2A4 (Homo sapiens) = target: T16, OR2A4 (Homo sapiens) (UniProt O95047)
T16 sequence (whole entry): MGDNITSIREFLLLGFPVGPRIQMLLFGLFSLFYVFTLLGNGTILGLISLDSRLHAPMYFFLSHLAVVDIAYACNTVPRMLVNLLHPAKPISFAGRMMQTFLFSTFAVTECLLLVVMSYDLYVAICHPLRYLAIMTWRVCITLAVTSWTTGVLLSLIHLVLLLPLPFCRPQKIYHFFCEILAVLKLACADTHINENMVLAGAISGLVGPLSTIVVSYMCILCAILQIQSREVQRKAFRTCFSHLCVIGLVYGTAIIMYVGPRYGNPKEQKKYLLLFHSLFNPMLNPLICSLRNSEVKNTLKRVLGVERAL
Procedure, shortened: as §1

OR2A5 (Homo sapiens) = target: T17, OR2A5 (Homo sapiens) (UniProt Q96R48)
T17 sequence (whole entry): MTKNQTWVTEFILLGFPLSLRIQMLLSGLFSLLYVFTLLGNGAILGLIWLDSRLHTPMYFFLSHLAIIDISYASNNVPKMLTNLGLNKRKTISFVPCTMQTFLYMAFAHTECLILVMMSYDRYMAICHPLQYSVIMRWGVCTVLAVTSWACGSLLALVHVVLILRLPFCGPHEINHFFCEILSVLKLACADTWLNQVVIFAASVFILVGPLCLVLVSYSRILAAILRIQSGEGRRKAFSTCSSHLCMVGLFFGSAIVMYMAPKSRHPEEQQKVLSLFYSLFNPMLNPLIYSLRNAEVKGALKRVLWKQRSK
Procedure, shortened: as §1

OR2A5 I126V A202S A255T = test system: T18, OR2A5 I126V A202S A255T
T18 sequence (whole entry): T17 sequence (whole entry) with I126V, A202S, A255T
Procedure, shortened: as §1

OR2A7 (Homo sapiens) = target: T19, OR2A7 (Homo sapiens) (UniProt Q96R45)
T19 sequence (whole entry): T16 sequence (whole entry) with R9T, R238C, V250F
Procedure, shortened: as §1

Measured: odorant receptor agonist call

CCCC(S)CCOC(C)=O (stereo unspecified)
inactive: all assays above

CCCCCCCC(=O)OCC
inactive: OR2A1 (Homo sapiens) | OR2A7 (Homo sapiens)

CC1=C(O)C(=O)C(C)O1 (stereo unspecified)
inactive: all assays above

CCC1OC(=O)C(O)=C1C (stereo unspecified)
inactive: all assays above

CCCC(=O)CC
inactive: OR2A1 (Homo sapiens) | OR2A7 (Homo sapiens)

CCCCCCC=CCCC=O
inactive: all assays above

Cc1cnc(C)c(C)n1
inactive: all assays above

CCCCC(S)C(C)CO (stereo unspecified)
not listed: OR1Q1 | OR1S2 E17G | OR1S2 V225T G240R | OR2A1 S168C | OR2A1 T73A R74C S168C | OR2A2 | OR2A5 I126V A202S A255T
inactive: all other assays above

O=c1ccc2ccccc2o1
inactive: OR2A1 (Homo sapiens) | OR2A7 (Homo sapiens)

CCCCCCCCCC(=O)OCC
inactive: OR2A1 (Homo sapiens) | OR2A7 (Homo sapiens)

CC(C)=CCCC(C)=CCO
inactive: OR2A1 (Homo sapiens) | OR2A7 (Homo sapiens)

CC1=NC(C)C(C)S1 (stereo unspecified)
inactive: all assays above
